The source of these data is ChEMBL document CHEMBL3120069, “Chemical genetics-based discovery of indole derivatives as HCV NS5B polymerase inhibitors” (Eur J Med Chem, 2014).

Each structure is given as a SMILES string. pEC50: −log10 of the molar value.

Test [1] in a line: Ratio of antiviral activity against Hepatitis C virus Con1 Bart79I genotype 1b expressing NS5A S2204I mutant infected in human Huh7.5 cells assessed as time required for reducing viral RNA level by half to antiviral activity against Hepatitis C virus JFH-1 J6 genotype 2a infected in human Huh7.5 cells assessed as time required for reducing viral RNA level by half. The test is classed as functional, Huh-7.

Test [2] has as its system Hepatitis C virus. Briefly: Antiviral activity against Hepatitis C virus Con1 Bart79I genotype 1b expressing YFP infected in human Huh7.5 cells assessed as inhibition of NS5A S2204I mutant synthesis after 120 hrs by FACS analysis. The test is classed as functional, organism-based. The conditions noted are these: subtype 1b Con1 Bart79I. The method in brief: (§1)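 Huh7.5 cells stably carrying Bart79I-YFP subgenomic replicon (G418 selection), treated with DMSO or compound. Dose series over 5 days (120 h), or 10 M with sampling at 24, 48, 72 h. Cells washed, resuspended in PBS, and NS5A-YFP-positive cells counted by FACS. EC50 and T1/2 taken from response curves.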
In general terms: In flow cytometry, cells or beads pass a laser one at a time.

The test system of test [3] is Hepatitis C virus. The test can be described thus: Antiviral activity against Hepatitis C virus Con1 Bart79I genotype 1b expressing YFP infected in human Huh7.5 cells assessed as NS5A S2204I mutant synthesis at 5 uM after 120 hrs by FACS analysis (reference value: 66%). It counts as functional, Hepacivirus hominis, subtype 1b Con1 Bart79I, Huh-7. The method in brief: as §1

For test [4], the system named is Hepatitis C virus. The test can be described thus: Antiviral activity against Hepatitis C virus Con1 Bart79I genotype 1b expressing YFP infected in human Huh7.5 cells assessed as NS5A S2204I mutant synthesis at 10 uM after 72 hrs by FACS analysis (reference value: 52.2%). The test is classed as functional, Hepacivirus hominis, subtype 1b Con1 Bart79I, Huh-7. The method in brief: as §1

The subject of test [5] is Hepatitis C virus. Briefly: Antiviral activity against Hepatitis C virus Con1 Bart79I genotype 1b expressing YFP infected in human Huh7.5 cells assessed as time required for reducing viral core level by half at 10 uM by FACS analysis. The conditions noted are these: Hepacivirus hominis, subtype 1b Con1 Bart79I, Huh-7, in the assay text read “viral NS5A-YFP level” for “viral core level”. The test is classed as functional, organism-based. The method in brief:
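Huh7.5 cells stably carrying Bart79I-YFP subgenomic replicon (G418 750 mg/ml selection), exposed to compound at 10 µM; cells harvested at 24, 48, 72 h, washed, resuspended in PBS, NS5A-YFP-positive cell percentage read by FACS. T1/2 taken from the time-response curve.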

Test [6] deals with Hepatitis C virus. Briefly: Antiviral activity against Hepatitis C virus JFH-1 J6 genotype 2a infected in human Huh7.5 cells assessed as time required for reducing viral RNA level by half at 10 uM by real time qRT-PCR analysis. It counts as functional, organism-based. The note with it: Hepacivirus hominis, subtype 2a JFH1 J6, Huh-7. An outline of the steps:
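J6/JFH1 RNA-transfected Huh7.5 cells held at 10 µM compound for increasing periods; HCV and host GAPDH RNA measured by real-time qRT-PCR. Triplicates, mean ± SD; T1/2 for halving viral RNA from the time-response curve.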

Test [7] has as its system Hepatitis C virus. Briefly: Antiviral activity against Hepatitis C virus Con1 Bart79I genotype 1b infected in human Huh7.5 cells assessed as inhibition of NS5A S2204I mutant synthesis after 120 hrs by Western blot analysis. It counts as functional, organism-based. The conditions noted are these: subtype 1b Con1 Bart79I. The method in brief:
(§2)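 Bart79I replicon Huh7.5 cells, 1.5×10⁵/well, treated with DMSO or compound. Dose series for 5 days (120 h), or 10 M for 24, 48, 72 h. Lysed in RIPA with protease inhibitors and protein quantified by Bradford. NS5A and β-actin measured by Western blot, with NS5A normalized to β-actin. EC50 and T1/2 taken from response curves.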
(In general: A western blot detects proteins with antibodies after separation by electrophoresis.)

For test [8], the system named is Hepatitis C virus. Briefly: Antiviral activity against Hepatitis C virus Con1 Bart79I genotype 1b infected in human Huh7.5 cells assessed as time required for reducing NS5A S2204I mutant level by half at 10 uM by Western blot analysis. It counts as functional, organism-based. The conditions noted are these: Hepacivirus hominis, subtype 1b Con1 Bart79I, Huh-7. An outline of the steps:
as §2

The subject of test [9] is Hepatitis C virus. The test can be described thus: Antiviral activity against Hepatitis C virus Con1 Bart79I genotype 1b infected in human Huh7.5 cells assessed as inhibition of NS5A S2204I mutant synthesis at 10 uM by Western blot analysis. It counts as functional, organism-based. The conditions noted are these: Hepacivirus hominis, subtype 1b Con1 Bart79I, Huh-7, TDE = time-dependent effect. The method in brief: as §2

The subject of test [10] is Hepatitis C virus. The test can be described thus: Antiviral activity against Hepatitis C virus Con1 Bart79I genotype 1b expressing YFP infected in human Huh7.5 cells assessed as NS5A S2204I mutant synthesis at 10 uM after 48 hrs by FACS analysis (reference value: 52.2%). The test is classed as functional, Hepacivirus hominis, subtype 1b Con1 Bart79I, Huh-7. The method in brief:
as §1

As a reminder, the pEC50 is the negative decadic logarithm of the EC50, by convention in mol/L.

As to `C/C(=C\c1c[nH]c2ccc(C#N)cc12)C(=O)Nc1ccc(C(C)(C)C)cc1`, the Ratio in [1] was 1.8. In addition, the inhibition result is “Dose-dependent effect” in test [2] (Hepacivirus hominis, Huh-7); “Dose-dependent effect” in test [7] (Hepacivirus hominis, Huh-7); “tde” in test [9]. Moreover, the pEC50 is 5.99 in test [2] (Huh-7, 120 h) and 5.60 in [7] (Huh-7, 120 h). Further, the Activity in test [3] came out at 0.7%; in test [4], 0.6%; in [10], 11.8%. Moreover, the T1/2 stood at 31.8 h in test [5], 17.2 h in [6] and 31.7 h in [8].
